Measured values taken from ChEMBL document CHEMBL2375313, “Synthesis, in vitro antitumor evaluation and DNA-binding study of novel tetrahydroquinolines and some derived tricyclic and tetracyclic ring systems” (Eur J Med Chem, 2013).

Assays:
Assay type in all cases: functional
HOP-92 = experiment: Cytotoxicity against human HOP92 cells assessed as growth inhibition at 10 uM after 48 hrs by sulphorhodamine B assay; settings: HOP-92, 48 h, read-out: GI
Method in brief: (§1)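 NCI-60 one-dose screen per the NCI Drug Evaluation Branch protocol. Cells given a single 10 µM concentration with 48 h continuous exposure. Growth estimated by sulphorhodamine B protein assay. Result expressed as percentage growth inhibition relative to untreated growth.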

NCI-H23 = experiment: Cytotoxicity against human NCI-H23 cells assessed as growth inhibition at 10 uM after 48 hrs by sulphorhodamine B assay; settings: NCI-H23, 48 h, read-out: GI; method in brief: as §1
[1] = Cytotoxicity against human EKVX cells assessed as growth inhibition at 10 uM after 48 hrs by sulphorhodamine B assay; settings: read-out: GI; method in brief: as §1
A549 = experiment: Cytotoxicity against human A549 cells assessed as growth inhibition at 10 uM after 48 hrs by sulphorhodamine B assay; settings: A549, 48 h, read-out: GI; method in brief: as §1
NCI/ADR-RES = experiment: Cytotoxicity against human NCI/ADR-RES cells assessed as growth inhibition at 10 uM after 48 hrs by sulphorhodamine B assay; settings: read-out: GI; method in brief: as §1
SNB-75 = experiment: Cytotoxicity against human SNB75 cells assessed as growth inhibition at 10 uM after 48 hrs by sulphorhodamine B assay; settings: SNB-75, 48 h, read-out: GI; method in brief: as §1
U-251 = experiment: Cytotoxicity against human U251 cells assessed as growth inhibition at 10 uM after 48 hrs by sulphorhodamine B assay; settings: U-251, 48 h, read-out: GI; method in brief: as §1
SNB-19 = experiment: Cytotoxicity against human SNB19 cells assessed as growth inhibition at 10 uM after 48 hrs by sulphorhodamine B assay; settings: SNB-19, 48 h, read-out: GI; method in brief: as §1
SF-295 = experiment: Cytotoxicity against human SF295 cells assessed as growth inhibition at 10 uM after 48 hrs by sulphorhodamine B assay; settings: SF-295, 48 h, read-out: GI; method in brief: as §1
DU-145 = experiment: Cytotoxicity against human DU145 cells assessed as growth inhibition at 10 uM after 48 hrs by sulphorhodamine B assay; settings: DU-145, 48 h, read-out: GI; method in brief: as §1
SF-268 = experiment: Cytotoxicity against human SF268 cells assessed as growth inhibition at 10 uM after 48 hrs by sulphorhodamine B assay; settings: SF-268, 48 h, read-out: GI; method in brief: as §1
PC-3 = experiment: Cytotoxicity against human PC3 cells assessed as growth inhibition at 10 uM after 48 hrs by sulphorhodamine B assay; settings: PC-3, 48 h, read-out: GI; method in brief: as §1
UACC-62 = experiment: Cytotoxicity against human UACC62 cells assessed as growth inhibition at 10 uM after 48 hrs by sulphorhodamine B assay; settings: UACC-62, 48 h, read-out: GI; method in brief: as §1
SK-MEL-2 = experiment: Cytotoxicity against human SK-MEL-2 cells assessed as growth inhibition at 10 uM after 48 hrs by sulphorhodamine B assay; settings: SK-MEL-2, 48 h, read-out: GI; method in brief: as §1
SK-MEL-5 = experiment: Cytotoxicity against human SK-MEL-5 cells assessed as growth inhibition at 10 uM after 48 hrs by sulphorhodamine B assay; settings: SK-MEL-5, 48 h, read-out: GI; method in brief: as §1
M14 = experiment: Cytotoxicity against human M14 cells assessed as growth inhibition at 10 uM after 48 hrs by sulphorhodamine B assay; settings: M14, 48 h, read-out: GI; method in brief: as §1
LOX IMVI = experiment: Cytotoxicity against human LOXIMVI cells assessed as growth inhibition at 10 uM after 48 hrs by sulphorhodamine B assay; settings: read-out: GI; method in brief: as §1
UO-31 = experiment: Cytotoxicity against human UO31 cells assessed as growth inhibition at 10 uM after 48 hrs by sulphorhodamine B assay; settings: UO-31, 48 h, read-out: GI; method in brief: as §1
CAKI-1 = experiment: Cytotoxicity against human Caki1 cells assessed as growth inhibition at 10 uM after 48 hrs by sulphorhodamine B assay; settings: CAKI-1, 48 h, read-out: GI; method in brief: as §1
RXF 393 = experiment: Cytotoxicity against human RXF393 cells assessed as growth inhibition at 10 uM after 48 hrs by sulphorhodamine B assay; settings: RXF 393, 48 h, read-out: GI; method in brief: as §1
ACHN = experiment: Cytotoxicity against human ACHN cells assessed as growth inhibition at 10 uM after 48 hrs by sulphorhodamine B assay; settings: read-out: GI; method in brief: as §1
SR = experiment: Cytotoxicity against human SR cells assessed as growth inhibition at 10 uM after 48 hrs by sulphorhodamine B assay; settings: read-out: GI; method in brief: as §1
A498 = experiment: Cytotoxicity against human A498 cells assessed as growth inhibition at 10 uM after 48 hrs by sulphorhodamine B assay; settings: A498, 48 h, read-out: GI; method in brief: as §1
RPMI-8226 = experiment: Cytotoxicity against human RPMI8226 cells assessed as growth inhibition at 10 uM after 48 hrs by sulphorhodamine B assay; settings: RPMI-8226, 48 h, read-out: GI; method in brief: as §1
MOLT-4 = experiment: Cytotoxicity against human MOLT4 cells assessed as growth inhibition at 10 uM after 48 hrs by sulphorhodamine B assay; settings: MOLT-4, 48 h, read-out: GI; method in brief: as §1
K562 = experiment: Cytotoxicity against human K562 cells assessed as growth inhibition at 10 uM after 48 hrs by sulphorhodamine B assay; settings: K562, 48 h, read-out: GI; method in brief: as §1
HL-60(TB) = experiment: Cytotoxicity against human HL-60(TB) cells assessed as growth inhibition at 10 uM after 48 hrs by sulphorhodamine B assay; settings: HL-60, 48 h, read-out: GI
Method in brief: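 NCI-60 one-dose primary screen run to the Drug Evaluation Branch protocol. Cells are exposed to a single 10 µM concentration for 48 h continuously, and growth is read by SRB protein assay. Data are reported as percent growth of treated cells, expressed as % growth inhibition.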

SK-OV-3 = experiment: Cytotoxicity against human SKOV3 cells assessed as growth inhibition at 10 uM after 48 hrs by sulphorhodamine B assay; settings: SK-OV-3, 48 h, read-out: GI; method in brief: as §1
CCRF-CEM = experiment: Cytotoxicity against human CCRF-CEM cells assessed as growth inhibition at 10 uM after 48 hrs by sulphorhodamine B assay; settings: read-out: GI; method in brief: as §1
OVCAR-5 = experiment: Cytotoxicity against human OVCAR5 cells assessed as growth inhibition at 10 uM after 48 hrs by sulphorhodamine B assay; settings: OVCAR-5, 48 h, read-out: GI; method in brief: as §1
OVCAR-4 = experiment: Cytotoxicity against human OVCAR4 cells assessed as growth inhibition at 10 uM after 48 hrs by sulphorhodamine B assay; settings: OVCAR-4, 48 h, read-out: GI; method in brief: as §1
IGROV-1 = experiment: Cytotoxicity against human IGROV1 cells assessed as growth inhibition at 10 uM after 48 hrs by sulphorhodamine B assay; settings: IGROV-1, 48 h, read-out: GI; method in brief: as §1
T47D = experiment: Cytotoxicity against human T47D cells assessed as growth inhibition at 10 uM after 48 hrs by sulphorhodamine B assay; settings: read-out: GI; method in brief: as §1
Hs-578T = experiment: Cytotoxicity against human Hs578T cells assessed as growth inhibition at 10 uM after 48 hrs by sulphorhodamine B assay; settings: read-out: GI; method in brief: as §1
NCI-H522 = experiment: Cytotoxicity against human NCI-H522 cells assessed as growth inhibition at 10 uM after 48 hrs by sulphorhodamine B assay; settings: NCI-H522, 48 h, read-out: GI; method in brief: as §1
HT-29 = experiment: Cytotoxicity against human HT-29 cells assessed as growth inhibition at 10 uM after 48 hrs by sulphorhodamine B assay; settings: HT-29, 48 h, read-out: GI; method in brief: as §1
MCF7 = experiment: Cytotoxicity against human MCF7 cells assessed as growth inhibition at 10 uM after 48 hrs by sulphorhodamine B assay; settings: MCF7, 48 h, read-out: GI; method in brief: as §1
MDA-MB-435 = experiment: Cytotoxicity against human MDA-MB-435 cells assessed as growth inhibition at 10 uM after 48 hrs by sulphorhodamine B assay; settings: MDA-MB-435, 48 h, read-out: GI; method in brief: as §1
HCT-15 = experiment: Cytotoxicity against human HCT15 cells assessed as growth inhibition at 10 uM after 48 hrs by sulphorhodamine B assay; settings: HCT-15, 48 h, read-out: GI; method in brief: as §1
MDA-MB-468 = experiment: Cytotoxicity against human MDA-MB-468 cells assessed as growth inhibition at 10 uM after 48 hrs by sulphorhodamine B assay; settings: MDA-MB-468, 48 h, read-out: GI; method in brief: as §1
HCT-116 = experiment: Cytotoxicity against human HCT116 cells assessed as growth inhibition at 10 uM after 48 hrs by sulphorhodamine B assay; settings: HCT-116, 48 h, read-out: GI; method in brief: as §1

## CC1CCCc2c1nc(N)c(C#N)c2-c1ccc(Cl)cc1 (stereo unspecified)
HOP-92
  inhibition of growth at 10 µM: 10%
NCI-H23
  inhibition of growth at 10 µM: < 10%
[1]
  inhibition of growth at 10 µM: 39.5%
A549
  inhibition of growth at 10 µM: < 10%
NCI/ADR-RES
  inhibition of growth at 10 µM: < 10%
SNB-75
  inhibition of growth at 10 µM: 26.8%
U-251
  inhibition of growth at 10 µM: < 10%
SNB-19
  inhibition of growth at 10 µM: 20.5%
SF-295
  inhibition of growth at 10 µM: < 10%
DU-145
  inhibition of growth at 10 µM: < 10%
SF-268
  inhibition of growth at 10 µM: 11.3%
PC-3
  inhibition of growth at 10 µM: < 10%
UACC-62
  inhibition of growth at 10 µM: 24.2%
SK-MEL-2
  inhibition of growth at 10 µM: 15%
SK-MEL-5
  inhibition of growth at 10 µM: < 10%
M14
  inhibition of growth at 10 µM: < 10%
LOX IMVI
  inhibition of growth at 10 µM: < 10%
UO-31
  inhibition of growth at 10 µM: < 10%
CAKI-1
  inhibition of growth at 10 µM: < 10%
RXF 393
  inhibition of growth at 10 µM: < 10%
ACHN
  inhibition of growth at 10 µM: < 10%
SR
  inhibition of growth at 10 µM: < 10%
A498
  inhibition of growth at 10 µM: 21.7%
RPMI-8226
  inhibition of growth at 10 µM: 18.2%
MOLT-4
  inhibition of growth at 10 µM: < 10%
K562
  inhibition of growth at 10 µM: 11.8%
HL-60(TB)
  inhibition of growth at 10 µM: < 10%
SK-OV-3
  inhibition of growth at 10 µM: < 10%
CCRF-CEM
  inhibition of growth at 10 µM: 13.3%
OVCAR-5
  inhibition of growth at 10 µM: < 10%
OVCAR-4
  inhibition of growth at 10 µM: 10.1%
IGROV-1
  inhibition of growth at 10 µM: < 10%
T47D
  inhibition of growth at 10 µM: 17.2%
Hs-578T
  inhibition of growth at 10 µM: 25%
NCI-H522
  inhibition of growth at 10 µM: < 10%
HT-29
  inhibition of growth at 10 µM: < 10%
MCF7
  inhibition of growth at 10 µM: 31.5%
MDA-MB-435
  inhibition of growth at 10 µM: < 10%
HCT-15
  inhibition of growth at 10 µM: < 10%
MDA-MB-468
  inhibition of growth at 10 µM: 36.5%
HCT-116
  inhibition of growth at 10 µM: < 10%
